Rows were chosen to be rich in hits. Some 3.6% of all compounds tested hit in one or more screens of this group.
UCH37 inh: blocks the human deubiquitinase UCH37 | purified proteasome/UCH37, Ub-AMC cleavage fluorescence | hit rate 0.33% among 330,000 | AID 588478 | Q9Y5K5 | inhibition, % (test concentration not listed);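 active means mean inhibition over replicate wells above about 20%, limit read from the data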;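 further: 0% = compound-free wells with enzyme and 100% = wells lacking proteasome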
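Material: Human UCH37 enzyme supplied as purified proteasome complex | Schedule: 30 min preincubation with enzyme, 25 min cleavage at room temperature | Detection: AMC fluorescence 355/460 nm | Measure: % inhibition of Ub-AMC cleavage fluorescence | Controls: Wells without proteasome as full block, compound-free enzyme plus substrate as uninhibited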
GRIN3A LBD mod: modulators (binders) of human NR3A ligand-binding domain. Tm shift relative to glycine control, % at 25 µM. NR3A LBD differential scanning fluorimetry, Tm shift; 0% = protein alone, 100% = glycine-bound protein. AID 1259313. hit rate 2.5% among 340,000;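 active means melting temperature shift of at least 10% of the positive control shift, at one fixed dose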
NadD block: blocks S. aureus nicotinate mononucleotide adenylyltransferase. purified NadD enzyme, colorimetric absorbance read-out. inhibition, % at 20 µM. hit rate 0.78% among 360,000; in the data active means inhibition above about 26%
SENP1 FRET inh: blocks the human SENP1 SUMO protease catalytic domain; Q9P0U3; recombinant SENP1 catalytic domain, CyPet-SUMO1-YPet FRET cleavage; inhibition, % at 10 µM; hit rate 0.21% among 360,000;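 active means inhibition at least 30% at 10 µM, raw YFP signal under a set limit, fluorescence ratio 0.5 to 1.5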;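 further: 0% = enzyme with DMSO and 100% = no enzyme wells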
Target sequence (Q9P0U3 419-644 limits assumed): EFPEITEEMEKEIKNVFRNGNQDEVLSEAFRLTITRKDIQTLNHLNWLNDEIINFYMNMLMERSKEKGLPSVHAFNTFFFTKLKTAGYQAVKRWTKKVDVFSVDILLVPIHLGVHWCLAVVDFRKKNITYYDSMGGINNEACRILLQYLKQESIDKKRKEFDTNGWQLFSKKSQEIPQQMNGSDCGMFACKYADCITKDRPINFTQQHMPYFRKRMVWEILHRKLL
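system = hSENP1 catalytic domain, recombinant | reagent = SFCypet-SUMO1-SFYpet substrate at 25 nM | doses = one dose per compound, 10 µM, 0.5% DMSO | incubation = enzyme reaction for 50 min at room temperature, dark | measured by = FRET, CFP and YFP emission | controls = no-enzyme low, enzyme-DMSO high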
ATG4B inhibitor: ATG4B (human) cysteine protease inhibition. inhibition, % at 8.33 µM. Q9Y4P1. ATG4B cleavage of LC3-PLA2, NBD-HPC fluorescence, 1 h. hit rate 0.51% among 340,000; in the data active means inhibition above about 40%
ATG4B confirm: confirmation of human ATG4B inhibitors | shares compounds with ATG4B inhibitor | ATG4B protease fluorescent substrate cleavage assay | inhibition, % at 8.33 µM | hit rate 92% among 320 | AID 504757; in the data active means inhibition above about 39%
PLA2 ctr: counter-screen for ATG4B inhibitors: human phospholipase A2; shares compounds with ATG4B inhibitor; purified PLA2, NBD-C6-HPC fluorescence, 45 min; inhibition, % at 8.33 µM; hit rate 66% among 1,600; AID 588402; in the data active means inhibition above about 50%
Target sequence (P04054 whole entry, looked up): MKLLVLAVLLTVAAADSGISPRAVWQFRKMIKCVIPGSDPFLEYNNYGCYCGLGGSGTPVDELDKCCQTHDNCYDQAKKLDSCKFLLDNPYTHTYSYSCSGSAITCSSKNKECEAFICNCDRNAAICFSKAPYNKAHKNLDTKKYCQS
Numbers without * were called inactive; . = not tested or not shown.

SMILES | UCH37 inh | GRIN3A LBD mod | NadD block | SENP1 FRET inh | ATG4B inhibitor | PLA2 ctr | others
CC(=O)c1cc2c(C)c(C(=O)c3ccccc3)oc2cc1O | 3 | 2 | -11 | 79 | 40* | -6
Cc1snc(SCC(=O)c2ccc(Cl)cc2)c1C#N | 1 | -1 | -4 | 0 | -2 | .
Cc1cc(=O)[nH]c(NN=Cc2ccc(-c3ccc(F)cc3)o2)n1 | -52 | . | . | . | . | .
CCCCN1C(=O)C2Cc3c([nH]c4ccccc34)CN2C1=S (configuration not stated) | -2 | 3 | 1 | -34 | 45* | 80*
CCOc1cc(NC(=O)c2ccccn2)c(OCC)cc1NC(=O)c1ccc(Cl)cc1 | -46 | -1 | -7 | -36 | -4 | .
O=C(NCc1ccc2c(c1)OCO2)C1CCC(CNS(=O)(=O)c2ccc(Cl)cc2)CC1 (configuration not stated) | 2 | 2 | 4 | 2 | -6 | .
Cc1ccc(NC(=S)NNc2ccc([N+](=O)[O-])cc2S(=O)(=O)Nc2ccccc2C(=O)O)cc1C | 10 | 26* | 13 | -2 | 74* | 71*
COc1ccccc1-n1cnc2c(c1=O)c1nc3ccccc3nc1n2-c1ccc(C)c(C)c1 | -10 | -2 | 2 | -4 | 44* | 4
COCc1ccc(C(=O)N2CCCC(Nc3ccc(C(C)C)cc3)C2)s1 (configuration not stated) | 3 | 0 | -4 | 1 | 72* | 76*
CCn1nc(C)c(C=NNC(=O)Cn2nnc(N)n2)c1C | 1 | . | . | . | . | .
O=[N+]([O-])c1ccccc1S(=O)(=O)Nc1nc2ccccc2s1 | 2 | -14 | 1 | 2 | -11 | .
CC1CCN(CC(=O)Nc2ccccc2-c2ccccc2)CC1 | 2 | 0 | 3 | 0 | 45* | 69*
Cc1c(Cl)cccc1NC(=O)Nc1cc(C(C)(C)C)on1 | 6 | -14 | -7 | 1 | 78* | 84*
O=C(/C=C/c1ccc(S(=O)(=O)NCc2ccco2)cc1)NCc1cccc(Cl)c1 | 5 | 1 | -10 | 0 | 52* | 62*
OC(c1cc(-c2ccc(Cl)cc2)nc2ccccc12)C1CCCCN1 (configuration not stated) | . | -2 | -4 | -1 | 42* | 52*
O=C(ON=C1CCS(=O)(=O)c2sccc21)C1CC1 | -1 | . | . | . | . | .
O=C(O)c1cccc(CSc2nc(-c3ccc(Cl)cc3)cc(C(F)(F)F)n2)c1 | 9 | -3 | 15 | 0 | 52* | 45 | ATG4B confirm=62*
S=C(NCc1ccc(Cl)cc1Cl)NC1CCCCC1 | 7 | 32* | -4 | 1 | 44* | 55*
CC(/C=C/c1ccc(N(C)C)cc1)=N/N=C1/NC(=O)CC(C(=O)Nc2ccc(Cl)cc2)S1 (configuration not stated) | 0 | 27* | 47* | -29 | 28 | .
O=C1NC(=S)N/C1=C\c1ccccc1OCc1ccc(C(=O)O)cc1 | 5 | -1 | -3 | 2 | -2 | .
Cc1ccccc1CSc1nnnn1-c1ccc(C(N)=O)cc1 | 0 | -2 | -14 | 0 | 58* | 54*
Brc1ccccc1C=NN1CCCCC1 | 2 | . | . | . | . | .
CCN(Cc1ccccc1)S(=O)(=O)c1ccc(C(=O)N(CCCN(C)C)c2nc3c(C)c(C)ccc3s2)cc1 | 2 | 2 | 0 | 2 | 40* | 50*
NC(=O)C1CCCCc2c1[nH]c1ccc(Cl)cc21 (configuration not stated) | 7 | -1 | -9 | -46 | 56* | 51*
C#CCCC(=O)c1ccccc1/C=[N+](\[O-])c1ccccc1 | -1 | -1 | 20 | -6 | 42* | 62*
SMILES | UCH37 inh | GRIN3A LBD mod | NadD block | SENP1 FRET inh | ATG4B inhibitor | PLA2 ctr | others
CCOc1cc(/C=C2/NC(=O)NC2=O)cc([N+](=O)[O-])c1O | 4 | 0 | -4 | 1 | -10 | .
CCn1c2ccccc2c2cc(NC(=O)CSc3nnc(-c4ccc(OC)c(OC)c4)n3N)ccc21 | 3 | -1 | 13 | 15 | -6 | .
COc1ccc(-c2cc(-c3nnc(-c4ccncc4)o3)c3ccccc3n2)cc1 | -63 | -6 | -1 | -69 | -19 | .
CC(CC(=O)Nc1ccc(N(C)C)cc1)=NNC(=O)c1ccccc1O | -35 | . | . | . | . | .
CC1(C)C2CC=C(C=NNC(=S)Nc3cccnc3)C1C2 (configuration not stated) | 3 | . | . | . | . | .
S=C(NCc1ccco1)NC1CCCc2ccccc21 (configuration not stated) | 1 | -6 | 13 | -40 | 63* | 48
Cc1ccccc1CN(c1ccc(C(=O)N/N=C/c2ccc(OCC(N)=O)cc2)cc1)S(C)(=O)=O | . | -1 | -1 | 0 | 46* | 47
COc1ccc(-c2nc(CS(=O)(=O)CC(=O)NCc3ccccc3Br)c(C)o2)cc1 | 5 | 2 | 1 | 2 | 84* | 92*
COc1ccc(OC)c(-c2csc(NC(=O)c3ccccc3F)n2)c1 | -2 | -2 | -6 | 0 | 17 | .
O=C(NN=C1CC(c2ccccc2)Oc2ccccc21)C1CC1 (configuration not stated) | 4 | . | . | . | . | .
O=C(Nc1ccccc1Cl)C1C(c2ccccc2)C1(Cl)Cl (configuration not stated) | 1 | -6 | -4 | 3 | 52* | 56*
COc1cc2c(cc1NC(=O)C(C)Sc1ccc(NC(C)=O)cc1)oc1ccccc12 (configuration not stated) | 7 | 16* | -7 | -6 | 44* | 39 | ATG4B confirm=91*
CCc1cccc(CC)c1NC(=O)COC(=O)c1ccccc1-c1nc2ccccc2s1 | 2 | -7 | 1 | 1 | 66* | 74*
Nc1nonc1-n1nnc(C(=O)NN=Cc2ccc(OCc3ccccc3)cc2)c1CN1CCCCC1 | 3 | . | . | . | . | .
O=C(O)C(Cc1ccccc1)N1C(=O)/C(=C/C=C/c2ccco2)SC1=S (configuration not stated) | 24* | -1 | 27 | -7 | 69* | 59*
O=C(NCC1CCCO1)c1ccc2c(=O)n(CC3CCCO3)c(=S)[nH]c2c1 (configuration not stated) | 5 | 2 | -2 | 0 | -14 | .
O=c1c2ccccc2nc(SCc2nnc(-c3ccccc3)o2)n1-c1ccccc1 | 0 | 0 | 4 | 1 | 72* | 73*
COc1ccc(-c2nc3ccccc3c(=O)n2N)cc1 | 2 | -1 | 0 | 2 | 9 | .
CC(=O)Nc1ccc(NC(=O)Nc2cccc3ccccc23)cc1 | -3 | 0 | -9 | 3 | -2 | .
CCOc1cc(/C=N\NC(=O)c2ccc(C)nc2)cc([N+](=O)[O-])c1O | . | -1 | -2 | 3 | -5 | .
Cc1c(Cl)cccc1NC(=O)CC1Sc2ccccc2NC1=O (configuration not stated) | 5 | 10* | -5 | 1 | 5 | .
N=C1/C(=C/c2coc3ccccc3c2=O)C(=O)N=C2SC(c3ccco3)=NN12 | -14 | 1 | 3 | -41 | 45* | 17
CC(=NNC(=O)C(N)=O)c1ccc(OC(F)F)cc1 | 6 | . | . | . | . | .

Bioassay records (PubChem)
